TAAR1 antag = human TAAR1 antagonism; CHO RD-HGA16 TAAR1, Fluo-8 calcium fluorescence, antagonist; inhibition, % at 3 µM; 360,000 tested, 1.5% active; AID 624466;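 active = inhibition above a per-plate cutoff, the mean inhibition of test compounds on that plate plus 3 SD, cut at about 49% in these data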
Target sequence (Q96RJ0 whole entry, looked up): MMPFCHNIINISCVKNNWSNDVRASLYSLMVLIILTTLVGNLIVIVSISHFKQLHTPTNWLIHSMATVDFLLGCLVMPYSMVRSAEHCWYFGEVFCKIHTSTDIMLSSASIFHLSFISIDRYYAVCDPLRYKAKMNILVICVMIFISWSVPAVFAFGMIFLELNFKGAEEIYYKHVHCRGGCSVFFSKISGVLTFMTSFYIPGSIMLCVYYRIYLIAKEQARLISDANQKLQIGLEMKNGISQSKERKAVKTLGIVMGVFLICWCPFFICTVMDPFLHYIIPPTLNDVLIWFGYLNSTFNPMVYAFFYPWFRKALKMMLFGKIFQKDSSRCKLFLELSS
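Material: CHO RD-HGA16 cells bearing hTAAR1; compound dosing: one-point dosing, 3 µM nominal final; schedule: dye loading 75 min at 37 °C, then 30 min room temperature; measured by: calcium fluorescence with Fluo-8; control set: vehicle and agonist controls; replication: n of 1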
NTR1 ag = activates human neurotensin receptor 1; NTR1-U2OS beta-arrestin-GFP spot imaging, agonist mode; activation, % at 20 µM; 330,000 tested, 0.17% active;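 active = activation at or above 40% of the spot to cytoplasm intensity ratio, with at least 20 cells analyzed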
Target sequence (P30989 whole entry, looked up): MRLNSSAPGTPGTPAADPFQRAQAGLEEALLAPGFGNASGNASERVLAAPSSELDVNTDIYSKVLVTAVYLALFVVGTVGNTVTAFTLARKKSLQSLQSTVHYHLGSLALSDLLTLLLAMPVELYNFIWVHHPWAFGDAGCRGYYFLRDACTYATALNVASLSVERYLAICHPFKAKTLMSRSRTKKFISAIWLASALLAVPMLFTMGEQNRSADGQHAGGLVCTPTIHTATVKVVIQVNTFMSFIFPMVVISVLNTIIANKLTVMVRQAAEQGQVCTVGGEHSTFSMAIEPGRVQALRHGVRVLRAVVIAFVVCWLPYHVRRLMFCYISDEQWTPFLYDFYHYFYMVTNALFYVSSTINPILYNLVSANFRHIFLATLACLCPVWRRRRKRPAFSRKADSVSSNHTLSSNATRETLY
OX1R antag-1 = blocks the human orexin 1 receptor | O43613 | CHO/OX1R cells, Fluo-8 calcium fluorescence, orexin A | inhibition, % at 5 µM | 330,000 tested, 0.43% active;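 active = inhibition above its plate's threshold, mean inhibition of all tested compounds on the plate plus 3 SD, cut at about 37% in these data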
CHO parental Ca = signal in parental CHO cells, OX1R antagonist counter-screen; parental CHO-K1, ATP-induced calcium, Fluo-8 fluorescence; inhibition, % at 5.6 µM; 330,000 tested, 0.63% active;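 active = inhibition above that plate's mean sample inhibition plus 3 SD, cut at about 26% in these data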
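Material – parental CHO cells · Reagent – ATP stimulus · Compound – single nominal dose of 5.6 µM per compound · Detection – Fluo-8 fluorescence · Read-out basis – percent inhibition of calcium signal · Controls – ATP-challenged DMSO wells low, unchallenged DMSO wells high · Repeats – no replicates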
OX1R antag-2 = OX1R (human) antagonism. OX1R-expressing cells, FRET antagonist read-out. 330,000 tested, 1.8% active. O43613. inhibition, % at 6.6 µM; in the data active = inhibition mostly above about 38%, no sharp cut-off; inactive = mostly below about 40%
TAAR1 agonist = agonists of human TAAR1; activation, % at 3 µM; CHO RD-HGA16 TAAR1, Fluo-8 calcium fluorescence; vehicle wells 0%, saturating PEA agonist 100%; 360,000 tested, 0.99% active;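 active = activation above the mean activation of all test compounds in the run plus 3 SD, cut at about 38% in these data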
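Signal – calcium-sensitive Fluo-8 signal, excitation 470-495, emission 515-575 nm · System – RD-HGA16 (CHO) cells co-expressing Gα16 and hTAAR1 · Incubation – 17-24 h seeding, 75 min 37 °C dye, 30 min RT · Compound dosing – 3 µM single concentration · Repeats – no replicates (n 1)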
Each line names hits and unclear results; the compound was inactive in the other large screens. The list is not random: actives were taken first. Their share in the collection is about 4%.

Cc1cccc(Nc2ncccc2C(=O)NCc2cccs2)c1C	TAAR1 agonist 38
CC1CCCCN1CCNC(=O)C1CCN(S(=O)(=O)c2cccc3nsnc23)CC1 (stereo not drawn)	none
O=C(N/N=C/c1cccnc1)c1ccc(NC(=O)c2ccccc2Cl)cc1	TAAR1 antag 50
O=C(C[n+]1ccc(C(=O)NCCCO)cc1)c1cccc(Br)c1	none
COc1ccc(S(=O)(=O)N(C)c2nc3ccccc3n3c(CC(C)C)nnc23)cc1	none
CC1=C(C(=O)OCc2ccccc2)C(c2ccc(C)o2)C2=C(CCCC2=O)N1 (stereo not drawn)	none
Cc1ccsc1/C=N/Nc1nc(Cl)c(Cl)cc1Cl	none
COc1ccc(C(CC(=O)O)c2ccc3c(c2)OCO3)cc1 (stereo not drawn)	none
CCCCOCCCNC(=O)C[C@@H]1C[C@@]2(C(=O)OC)CCCCC=C2N(CCc2ccc(OC)c(OC)c2)C1=O	none (no result: NTR1 ag, OX1R antag-1, CHO parental Ca, OX1R antag-2)
CCn1c2ccccc2c2cc(NC(=O)c3ccc(Br)o3)ccc21	OX1R antag-1 48, OX1R antag-2 85
O=c1c2ccccc2nnn1Cc1ccccc1Cl	none
Cc1cc(SCC(=O)NC2(C#N)CCCCC2)nc2c(C)cccc12	none
Cc1cccc(NC(=O)c2cc(-c3ccc(C)s3)nc3ccccc23)n1	TAAR1 antag 51
CC(C)(C)C(=O)NNC(=O)c1cc(C(C)(C)C)nn1Cc1ccccc1	none
COc1cc2c(cc1OC)C(c1ccc(-c3ccccc3Cl)o1)=NCC2	NTR1 ag 58
O=C(/C=C/c1ccc(Cl)c([N+](=O)[O-])c1)Nc1cccnc1	OX1R antag-2 54
COc1ccccc1NC(=O)c1cnc(Nc2ccccc2OC)c2ccccc12	OX1R antag-2 73.8
COCc1c(C(=O)NCCOc2ccc(Cl)cc2)oc2ccccc12	OX1R antag-2 34.4
COc1ccccc1CNc1ncnc2sccc12	CHO parental Ca 41, OX1R antag-2 47
C=CCNc1sc(C(=O)c2ccc(C)cc2)c(N)c1C#N	none
CC(C)(C)C(=O)/C(C#N)=C/c1cccs1	none
CCOC(=O)c1c(C)[nH]c(C(=O)C(C)OC(=O)c2cccc(OCc3c(C)noc3C)c2)c1C (stereo not drawn)	CHO parental Ca 49.2
COC(=O)[C@]12C[C@H](CC(=O)N3CCOCC3)C(=O)N(CCc3ccc(OC)c(OC)c3)C1=C[C@H](C(C)(C)C)O[C@@H]2C	none (no result: NTR1 ag, OX1R antag-1, CHO parental Ca, OX1R antag-2)
COc1cccc(-c2cc(C(=O)N3CCN(c4ncccn4)CC3)c3ccccc3n2)c1	TAAR1 antag 56
COc1ccc(NC(=O)C(=O)Nc2cccc3cccnc23)c(OC)c1	none
O=S1(=O)N[C@H](Cc2ccccc2)COc2cc(F)ccc21	none (no result: NTR1 ag, OX1R antag-1, CHO parental Ca, OX1R antag-2)
O=C(Nc1ccc(C(F)(F)F)cc1)N1CCN(c2ccnc3cc(Cl)ccc23)CC1	none
COc1ccc(Nc2ncnc3sccc23)cc1OC	none
Cc1ccc(C(C[N+](=O)[O-])Sc2ccc(N)cc2)cc1 (stereo not drawn)	NTR1 ag 54
O=C(NCc1ccc(Cl)cc1)C1CCCN1C(=O)Nc1ccccc1 (stereo not drawn)	none
CSc1nc2nc(-c3cccs3)cc(C(F)(F)F)c2c(=O)[nH]1	none
CCc1ccc(S(=O)(=O)/N=C2\C=C(Nc3ccc(C(=O)O)cc3)C(=O)c3ccccc32)cc1	OX1R antag-2 52
COc1ccc2oc(C(=O)Nc3ccc(S(=O)(=O)N(C)C4CCN(C)CC4)cc3)c(C)c2c1	none
O=C(/C=C/c1ccccc1)N1CCC(c2ccccc2)C1 (stereo not drawn)	none
O=C(c1cc(-c2ccc(Br)cc2)nc2ccccc12)N1CCN(c2ccccc2O)CC1	TAAR1 antag 55
O=C1C(Oc2ccc(Cl)cc2)C(c2ccc3c(c2)OCO3)N1CC1CCCO1 (stereo not drawn)	TAAR1 antag 50
COc1cccc(/C=N/NC(=O)Cn2nc(C)c([N+](=O)[O-])c2C)c1O	none
CCN(C(=O)COC(=O)CC1CCCCC1)c1c(N)n(Cc2ccccc2)c(=O)[nH]c1=O	none
CCCCC1(C)OC(=O)C(=Cc2ccc(N(CC)CC)cc2)C(=O)O1 (stereo not drawn)	TAAR1 agonist 45.9
Cc1cc(=O)oc2c3c(cc(OCC(=O)NCc4ccncc4)c12)OC(C)(C)CC3	none
NCCc1nnc(SCc2ccc(F)cc2)o1	none
CC1=CC(=O)C=C(C)C1=NOC(=O)/C=C\c1ccccc1	none
CCN(CC)C(=O)c1cccc2nc3ccccc3nc12	OX1R antag-2 72
C=CCN1[C@@H](CC(C)C)COc2cccc(NCCCN3CCOCC3)c2S1(=O)=O	none (no result: NTR1 ag, OX1R antag-1, CHO parental Ca, OX1R antag-2)
Nc1cc(OC(=O)c2cccs2)nn1S(=O)(=O)c1ccccc1	TAAR1 agonist 40
O=C(Nc1cccc(NC(=O)c2nccc3ccccc23)c1)c1ccco1	OX1R antag-2 54
COc1ccc(-c2csc(NC(=S)NC(=O)c3ccco3)n2)cc1	none
O=C(Nc1cccc(-c2nc3cccnc3s2)c1)c1ccco1	OX1R antag-2 64
O=C(NN1C(=O)/C(=C\c2ccc(O)c([N+](=O)[O-])c2)SC1=S)c1ccccc1Cl	OX1R antag-2 63.9
O=C(c1sc2cc([N+](=O)[O-])ccc2c1Cl)N1CCOCC1	OX1R antag-2 75
COC(=O)C1=C(C)N(C)C(=NCc2cc(OC)c(OC)c(OC)c2)NC1c1cccc(Cl)c1 (stereo not drawn)	none (no result: NTR1 ag, OX1R antag-1, CHO parental Ca, OX1R antag-2)
CSc1cccc(N2CC(C(=O)Nc3cccc(S(=O)(=O)N4CCCC4)c3)CC2=O)c1 (stereo not drawn)	none
CCN=C1SC(CC(=O)NCCc2ccc(OC)c(OC)c2)C(=O)N1CC (stereo not drawn)	none
Cc1ccc(C(C)(C)C)cc1S(=O)(=O)Nc1cccc(C(=O)N2CCN(c3ccccn3)CC2)c1	TAAR1 antag 61 (no result: OX1R antag-1, CHO parental Ca, OX1R antag-2)
Cc1ccc(-n2cccn2)cc1	none
CN=C1SC(CC(=O)NCCc2ccc(OC)c(OC)c2)C(=O)N1C (stereo not drawn)	OX1R antag-1 104.4, CHO parental Ca 100.7
C=C(CN(C)C)C(=O)c1ccc(OC2OC(COC(C)=O)C(OC(C)=O)C(OC(C)=O)C2OC(C)=O)cc1 (stereo not drawn)	TAAR1 antag 60 (no result: NTR1 ag, OX1R antag-1, CHO parental Ca, OX1R antag-2)
